The text below walks through data of ChEMBL document CHEMBL1152812, “Novel trans-2-aryl-cyclopropylamine analogues as potent and selective dipeptidyl peptidase IV inhibitors” (Bioorg Med Chem, 2009).

Structures are written as SMILES. Calls of active or inactive are those of the source. Some results are limits rather than exact numbers.

The target in one data set is Dipeptidyl peptidase 2 (Homo sapiens, UniProt Q9UHL4). The data set is described as follows: Inhibition of human DPP2.
The next data set addresses T1, Prolyl endopeptidase FAP (Homo sapiens, UniProt Q12884).
T1 sequence (Q12884 whole entry): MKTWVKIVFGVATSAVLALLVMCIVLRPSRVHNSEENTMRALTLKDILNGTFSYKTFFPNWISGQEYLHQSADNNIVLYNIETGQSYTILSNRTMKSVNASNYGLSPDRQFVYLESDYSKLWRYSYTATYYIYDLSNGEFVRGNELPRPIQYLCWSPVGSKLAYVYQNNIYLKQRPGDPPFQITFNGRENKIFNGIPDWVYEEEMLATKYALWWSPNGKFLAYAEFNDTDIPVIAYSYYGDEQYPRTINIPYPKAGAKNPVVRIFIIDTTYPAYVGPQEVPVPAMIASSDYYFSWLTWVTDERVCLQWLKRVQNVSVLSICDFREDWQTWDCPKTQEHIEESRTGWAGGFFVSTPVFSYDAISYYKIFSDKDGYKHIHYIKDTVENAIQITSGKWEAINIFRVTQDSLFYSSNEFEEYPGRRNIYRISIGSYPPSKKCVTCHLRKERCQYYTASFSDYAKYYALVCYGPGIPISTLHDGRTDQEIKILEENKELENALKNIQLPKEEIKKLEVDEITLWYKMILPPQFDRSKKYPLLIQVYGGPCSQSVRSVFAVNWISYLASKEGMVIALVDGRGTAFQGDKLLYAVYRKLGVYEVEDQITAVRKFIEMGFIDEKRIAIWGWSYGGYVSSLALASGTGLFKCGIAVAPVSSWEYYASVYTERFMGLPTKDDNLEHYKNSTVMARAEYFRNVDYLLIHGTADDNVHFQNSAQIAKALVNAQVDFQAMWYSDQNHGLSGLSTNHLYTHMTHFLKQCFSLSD
Description: Inhibition of human FAP.

For data set [1], the species on record is Homo sapiens. The data set is described as follows: Selectivity for ratio of IC50 for human DPP4 to IC50 for human DPP8.
Data set [2] is filed under the species Homo sapiens. Description: Selectivity for ratio of IC50 for human DPP4 to IC50 for human DPP2.
The species entered for data set [3] is Homo sapiens. Description: Selectivity for ratio of IC50 for human DPP4 to IC50 for human FAP.
Data set [4] is described as follows: Plasma clearance in rat at 5 mg/kg, iv or 10 mg/kg, po. The class given is ADME, organism-based. In outline:
(§1)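 Rat pharmacokinetics after dosing at 5 mg/kg iv and 10 mg/kg po. Parameters derived: plasma clearance, oral Cmax, oral half-life, dose-normalised oral AUC and oral bioavailability (F).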

Data set [5] in a line: Cmax in rat at 10 mg/kg, po. The class given is ADME, organism-based. Also noted: dose 10 mg/kg, route oral. The following applies: in vivo. A digest of the protocol:
as §1

A short description of data set [6]: Half life in rat at 10 mg/kg, po. The class given is ADME, organism-based. Also noted: dose 10 mg/kg, route oral. The following applies: in vivo. In outline: as §1
Data set [7] is described as follows: Oral bioavailability in rat at 10 mg/kg, po. The class given is ADME, organism-based. The following applies: in vivo. A digest of the protocol:
as §1

For a further data set, the target named is hERG (KCNH2) (Homo sapiens, UniProt Q12809). The data set is described as follows: Inhibition of human ERG at 10 uM. In outline: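 hERG binding; percent inhibition at a test concentration of 10 µM.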
Data set [8] concerns Rattus norvegicus. The data set is described as follows: Inhibition of DPP4 in Wistar rat plasma at 10 mg/kg, po within 30 mins. The class given is functional. Conditions: 0.5 h. In outline:
(§2)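 Adult male Wistar rats (n = 4–6/group) given a single oral gavage of 10 mg/kg in 0.5% methyl cellulose. Tail-vein blood (25–50 µl) taken at timed points and plasma kept frozen. Plasma (10 µl) mixed with 150 µM Gly-Pro-AMC in 25 mM Tris-HCl pH 7.4, 140 mM NaCl, 10 mM KCl, 0.1% BSA. Fluorescence read at ex 390/em 460 nm. Activity in U/mL; mean ± SEM.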

Data set [9] has as its system Rattus norvegicus. Description: Inhibition of DPP4 in Wistar rat plasma at 10 mg/kg, po after 24 hrs. The format is functional, organism-based. Also noted: dose 10 mg/kg. A digest of the protocol:
as §2

The subject of data set [10] is Mus musculus. The data set is described as follows: Reduction in glucose excursion in C57BL/6J lean mouse at 1 mg/kg, po pretreated 30 mins before glucose challenge measured after 120 mins by oral glucose tolerance test relative to control. The class given is functional. The arrangement: scale not given: the % may be the effect or the level left. In outline:
(§3)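 Fasted overnight: adult male C57BL/6 mice (20–25 g, 6–8 weeks old, n = 6/group), grouped by tail-vein glucometer reading. Oral gavage of test agent in distilled water at −30 min (1, 3 or 10 mg/kg), then 3 g/kg oral glucose (400 mg/mL) at 0 min.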

In data set [11] the test system is Mus musculus. Description: Reduction in glucose excursion in C57BL/6J lean mouse at 10 mg/kg, po pretreated 30 mins before glucose challenge measured after 120 mins by oral glucose tolerance test relative to control. The class given is functional. Also noted: scale not given: the % may be the effect or the level left. A digest of the protocol:
as §3

Data set [12] concerns Mus musculus. The data set is described as follows: Reduction in glucose excursion in po dosed C57BL/6J lean mouse pretreated for 30 mins before glucose challenge measured after 120 mins by oral glucose tolerance test. The class given is functional, organism-based. In outline:
as §3

In data set [13] the test system is Mus musculus. Description: Reduction in glucose AUC in C57BL/6J diet-induced obese mouse at 1 mg/kg, po pretreated 30 mins before glucose challenge measured after 120 mins by oral glucose tolerance test relative to control. The class given is functional. The arrangement: scale not given: the % may be the effect or the level left. A digest of the protocol: (§4)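 Male C57BL/6j DIO mice (40–50 g, 27 weeks old, n = 6/group) fasted overnight and grouped by tail-vein glucometer reading. Test agent given by oral gavage in distilled water, then 3 g/kg glucose orally (400 mg/mL in water) 30 min later.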

Data set [14] has as its system Mus musculus. The data set is described as follows: Reduction in glucose AUC in C57BL/6J diet-induced obese mouse at 3 mg/kg, po pretreated 30 mins before glucose challenge measured after 120 mins by oral glucose tolerance test relative to control. The arrangement: scale not given: the % may be the effect or the level left. The format is functional. In outline: as §4

In data set [15] the test system is Mus musculus. The data set is described as follows: Reduction in glucose AUC in C57BL/6J diet-induced obese mouse at 10 mg/kg, po pretreated 30 mins before glucose challenge measured after 120 mins by oral glucose tolerance test relative to control. The class given is functional. The arrangement: scale not given: the % may be the effect or the level left. In outline: as §4

For data set [16], the target named is T2, Endothelin-converting enzyme 1 (Homo sapiens) (UniProt P42892).
T2 sequence (whole entry): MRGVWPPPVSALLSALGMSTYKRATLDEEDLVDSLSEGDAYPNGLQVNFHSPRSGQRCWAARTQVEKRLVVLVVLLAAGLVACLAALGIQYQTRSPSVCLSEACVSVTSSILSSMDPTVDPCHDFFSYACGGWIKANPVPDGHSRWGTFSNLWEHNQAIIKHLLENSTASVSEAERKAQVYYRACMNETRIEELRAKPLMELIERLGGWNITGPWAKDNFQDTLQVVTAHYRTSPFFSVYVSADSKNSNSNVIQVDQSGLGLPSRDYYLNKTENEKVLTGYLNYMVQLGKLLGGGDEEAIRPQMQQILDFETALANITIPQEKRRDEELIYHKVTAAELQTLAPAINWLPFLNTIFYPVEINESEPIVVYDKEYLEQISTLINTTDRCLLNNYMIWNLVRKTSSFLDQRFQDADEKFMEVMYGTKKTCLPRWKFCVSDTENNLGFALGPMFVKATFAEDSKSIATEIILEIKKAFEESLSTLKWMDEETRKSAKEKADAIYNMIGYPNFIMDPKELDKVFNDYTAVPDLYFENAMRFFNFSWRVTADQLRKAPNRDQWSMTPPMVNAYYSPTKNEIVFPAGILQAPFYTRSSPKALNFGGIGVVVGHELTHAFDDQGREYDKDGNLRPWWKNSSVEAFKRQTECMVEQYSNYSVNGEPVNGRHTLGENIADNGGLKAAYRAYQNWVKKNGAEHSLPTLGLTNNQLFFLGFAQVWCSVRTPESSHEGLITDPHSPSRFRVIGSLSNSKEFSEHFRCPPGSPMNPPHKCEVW
Description: Inhibition of ECE-1 at 10 uM. A digest of the protocol: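 Part of a panel of 167 enzyme assays; percent inhibition at a test concentration of 10 µM.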

Sequence of hERG (KCNH2) (Q12809 whole entry): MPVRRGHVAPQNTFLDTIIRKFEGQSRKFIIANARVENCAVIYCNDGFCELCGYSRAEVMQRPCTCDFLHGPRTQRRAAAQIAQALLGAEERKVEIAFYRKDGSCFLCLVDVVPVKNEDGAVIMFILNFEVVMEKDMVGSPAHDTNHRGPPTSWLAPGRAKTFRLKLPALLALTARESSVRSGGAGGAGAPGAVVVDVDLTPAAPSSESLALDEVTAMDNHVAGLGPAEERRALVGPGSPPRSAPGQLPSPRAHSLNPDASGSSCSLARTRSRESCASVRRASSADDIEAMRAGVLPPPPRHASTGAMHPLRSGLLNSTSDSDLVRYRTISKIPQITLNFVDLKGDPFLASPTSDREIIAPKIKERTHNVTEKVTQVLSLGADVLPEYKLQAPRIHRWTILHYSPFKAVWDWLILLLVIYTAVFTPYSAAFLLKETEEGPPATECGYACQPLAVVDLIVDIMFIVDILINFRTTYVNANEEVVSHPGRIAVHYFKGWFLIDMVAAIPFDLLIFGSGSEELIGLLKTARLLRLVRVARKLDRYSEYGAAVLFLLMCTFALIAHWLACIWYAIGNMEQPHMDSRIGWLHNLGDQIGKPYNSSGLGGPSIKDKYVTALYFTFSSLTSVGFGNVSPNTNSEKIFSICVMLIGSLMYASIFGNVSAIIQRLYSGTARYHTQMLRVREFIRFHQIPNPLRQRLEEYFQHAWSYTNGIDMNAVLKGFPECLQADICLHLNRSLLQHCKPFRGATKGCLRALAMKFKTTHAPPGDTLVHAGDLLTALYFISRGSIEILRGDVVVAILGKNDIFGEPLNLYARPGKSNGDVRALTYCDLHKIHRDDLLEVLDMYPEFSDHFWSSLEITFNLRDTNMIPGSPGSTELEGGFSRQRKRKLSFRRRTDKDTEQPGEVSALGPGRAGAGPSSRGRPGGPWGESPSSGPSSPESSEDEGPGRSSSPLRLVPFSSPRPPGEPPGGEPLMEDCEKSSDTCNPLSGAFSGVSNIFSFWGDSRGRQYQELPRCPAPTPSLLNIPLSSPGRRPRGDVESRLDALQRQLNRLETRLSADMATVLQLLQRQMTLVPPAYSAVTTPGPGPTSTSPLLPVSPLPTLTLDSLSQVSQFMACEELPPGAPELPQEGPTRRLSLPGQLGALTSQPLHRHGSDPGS

For `CC(C)(CC(=O)N[C@H]1C[C@@H]1c1cccc(Cl)c1)NCC(=O)N1C[C@@H](F)C[C@H]1C#N`, the IC50 on Dipeptidyl peptidase 2 and against Prolyl endopeptidase FAP was above 20 µM in each case. For the same compound, the Activity in the data set listed under Homo sapiens [1] was above 1300; in the data set filed under Homo sapiens [2] it was above 1300; in the data set filed under Homo sapiens [3], above 1300; in the data set with Mus musculus [10], 50%; in the data set on Mus musculus [11] it was 73%; in the data set on Mus musculus [12], “Dose-dependent effect”. The results for the Activity with Mus musculus [13], in the data set with Mus musculus [14] and with Mus musculus [15] were 72%, 98% and 83%, respectively. In addition, the clearance in [4] worked out at 1.32 L/h/kg. The highest level in data set [5] (Cmax) was 0.621 µg/mL. Besides, the half-life (as a rule, the time needed for the level to fall by half in the phase considered) in data set [6] was 4.8 h. In data set [7], the bioavailability (in general, dose-corrected exposure relative to a reference, in per cent) stood at 42%. In addition, at 10 µM the inhibition at hERG (KCNH2) was 11%. In addition, in the data set on Rattus norvegicus [8], the inhibition in vivo (commonly the drop in the measured response relative to a control, in per cent) at 10 mg/kg was above 85%. The outcome in the data set on Rattus norvegicus [9] was inactive. Also, the inhibition (usually the change of the read-out against control, counted positive when it falls) in data set [16] stood at 53%.
